Measurements taken from article PMC7787346 (Clinical cancer research : an official journal of the …, 2019).
Entries after “also recorded” stand apart in the source; their conditions may differ.

Tests used:
[1] = tested on: pediatric patients with relapsed or refractory acute leukemia; settings: selinexor plus fludarabine and cytarabine; cited from earlier work
[2] = Plasma pharmacokinetics of selinexor; type: in vivo, human; settings: for Tmax / AUC(0-t) / Cmax: human, plasma; for AUC(0-t): AUC0–8h
gated CD34+ cells = test: Ex vivo sensitivity of patient bone marrow MNCs, flow cytometry for apoptosis; type: cell-based, human
In short: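 Screening bone marrow aspirates were Ficoll-enriched for mononuclear cells and plated at 3 million cells per mL. Cells were incubated 20 hours with titrated test compound, alone or combined with 40 µmol/L cytarabine or 1 µmol/L daunorubicin. Apoptosis (active caspase-3) was measured by flow cytometry on gated CD34+ cells. Of 10 samples, 2 were excluded for low viability or <5% CD34+ cells, leaving 8.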

[3] = tested on: patients with previously untreated poor-risk AML; test: G-banding cytogenetic analysis of bone marrow aspirates at follow-up; type: in vivo, human
In short: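 G-banding cytogenetics was done on each patient's bone marrow aspirate at diagnosis and, for most patients, at response assessment. Marrow aspirations and biopsies for response were taken between days 28 and 72 after induction or reinduction: daunorubicin/cytarabine 7+3 (or 5+2) plus oral test compound at 60 or 80 mg.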

[4] = tested on: patients with previously untreated poor-risk AML; type: in vivo
[5] = tested on: patients with previously untreated poor-risk AML; test: Phase I trial of selinexor plus 7+3: response; type: in vivo, human; settings: for Median overall survival: 95% CI 3.74–NR
[6] = tested on: AML cell lines and AML patient cells; test: Preclinical combination studies of selinexor and daunorubicin; type: cell-based; settings: Supplementary Figs. S1 and S2, Supplementary Table S1
[7] = treatment failure (n = 9), baseline 1, 5 not assessed
[8] = 16 response eligible patients, poor-risk by NCCN criteria
[9] = 19 patients evaluable for response

Compound: O=C(/C=C\n1cnc(-c2cc(C(F)(F)F)cc(C(F)(F)F)c2)n1)NNc1cnccn1 [selinexor]
- Patients who tested negative for measurable residual disease [1]: 5 patients
- Exposure (based on AUC) on days 1 and 15 ([2]; day 1 versus day 15): similar
- Tmax ([2]; oral, Mean Tmax, day 15, delayed absorption): 4 h
- AUC(0-t) ([2]; po, 60 mg, selinexor 60 mg oral, day 1, 4 patients): 1850 ± 972 ng·h/mL
- AUC(0-t) ([2]; po, 60 mg, selinexor 60 mg oral, day 15, 3 patients): 1710 ± 1030 ng·h/mL
- Cmax ([2]; po, 60 mg, Cmax, selinexor 60 mg oral, day 1, 4 patients): 457 ± 196 ng/mL
- Cmax ([2]; po, 60 mg, Cmax, selinexor 60 mg oral, day 15, 3 patients): 392 ± 290 ng/mL
- Cmax ([2]; po, 60 mg, Mean Cmax, selinexor 60 mg oral, day 1, 4 patients): 1030 nM
- Tmax ([2]; po, 60 mg, Tmax, selinexor 60 mg oral, day 1, 4 patients): 2 ± 3.2 h
- Tmax ([2]; po, 60 mg, Tmax, selinexor 60 mg oral, day 15, 3 patients): 4 ± 1.2 h
- AUC(0-t) ([2]; po, 80 mg, selinexor 80 mg oral, day 1, 17 patients): 2590 ± 1110 ng·h/mL
- AUC(0-t) ([2]; po, 80 mg, selinexor 80 mg oral, day 15, 13 patients): 2100 ± 1080 ng·h/mL
- Cmax ([2]; po, 80 mg, Cmax, selinexor 80 mg oral, day 1, 17 patients): 601 ± 302 ng/mL
- Cmax ([2]; po, 80 mg, Cmax, selinexor 80 mg oral, day 15, 13 patients): 482 ± 288 ng/mL
- Cmax ([2]; po, 80 mg, Mean Cmax, selinexor 80 mg oral, day 1, 17 patients): 1360 nM
- Tmax ([2]; po, 80 mg, Tmax, selinexor 80 mg oral, day 1, 17 patients): 2 ± 2.2 h
- Tmax ([2]; po, 80 mg, Tmax, selinexor 80 mg oral, day 15, 13 patients): 4 ± 2.5 h
- AUC0–8h ([2]; selinexor 60 mg oral, day 1, 4 patients): 1,853 ng/h/mL
- AUC0–8h ([2]; selinexor 80 mg oral, day 1, 17 patients): 2,590 ng/h/mL
- Synergy between selinexor and daunorubicin (gated CD34+ cells; titrated selinexor with 1 µmol/L daunorubicin, patient samples ex vivo): no synergy
- Effects of the combination on apoptosis (gated CD34+ cells; titrated selinexor with 40 µmol/L cytarabine or 1 µmol/L daunorubicin): additive
- Cytogenetics at follow-up: Chr 5 abnormalities ([3]; responders (n = 10), baseline 0): 0 no.
- Cytogenetics at follow-up: Chr 7 abnormalities ([3]; responders (n = 10), baseline 1): 1 no.
- Cytogenetics at follow-up: Other Chr abnormalities ([3]; responders (n = 10), baseline 2): 0 no.
- Cytogenetics at follow-up: Complex ([3]; responders (n = 10), baseline 3): 1 no.
- Cytogenetics at follow-up: Diploid ([3]; responders (n = 10), baseline 4): 8 no.
- Cytogenetics at follow-up: Chr 7 abnormalities ([3]; treatment failure (n = 9), baseline 0, 5 not assessed): 0 no.
- Cytogenetics at follow-up: Chr 5 abnormalities [3, 7]: 1 no.
- Cytogenetics at follow-up: Other Chr abnormalities [3, 7]: 0 no.
- Cytogenetics at follow-up: Diploid ([3]; treatment failure (n = 9), baseline 3, 5 not assessed): 2 no.
- Cytogenetics at follow-up: Complex ([3]; treatment failure (n = 9), baseline 4, 5 not assessed): 1 no.
- Patients who died during the treatment or follow-up phases ([4]; 21 patients, majority related to relapsed or refractory AML): 62%
- Grade 3/4 nonhematologic TEAE sepsis ([4]; grade 3/4, selinexor + 7+3, 21 patients): 14%
- Median time to a platelet count ≥50,000 ([4]; human, in vivo): 35 days
- Median time to absolute neutrophil count (ANC) ≥500 ([4]; human, in vivo): 26 days
- Patients with at least one grade 3/4 AE ([4]; human, in vivo): 95%
- Only grade 3 AE during maintenance therapy ([4]; in vivo): fatigue
- Patients who experienced at least 1 TEAE ([4]; in vivo): Every patient
- Patients who experienced diarrhea or hyponatremia ([4]; in vivo): None
- CRi after second induction ([5]; 6 patients who received a second induction (selinexor + 5+2)): 17%
- CR/CRi rate ([5]; 7 evaluable patients with TP53 mutation at diagnosis (6 with complex karyotype)): 43%
- Median OS ([5]; 10 responding patients, median follow-up 28.9 months): not reached
- CR/CRi rate ([5]; 16 evaluable patients treated at the RP2D (80 mg)): 50%
- CR/CRi rate [5, 8]: 50%
- Treatment failures [5, 8]: 50%
- Evaluable patients alive at 12 months (12-month OS) ([5]; 19 evaluable patients): 47.4%
- Median overall survival ([5]; 19 evaluable patients, median follow-up 26.9 months): 10.3 months
- CR/CRi rate (overall response rate) [5, 9]: 53%
- Patients who achieved CR [5, 9]: 42%
- Patients who achieved CRi [5, 9]: 11%
- Treatment failures due to refractory AML [5, 9]: 47%
- CR ([5]; age ≥60, n = 16): 7 (44) no. (%)
- CR + CRi ([5]; age ≥60, n = 16): 9 (56) no. (%)
- CRi ([5]; age ≥60, n = 16): 2 (13) no. (%)
- Treatment failure ([5]; age ≥60, n = 16): 7 (44) no. (%)
- CR ([5]; age ≥70, n = 8): 3 (38) no. (%)
- CR + CRi ([5]; age ≥70, n = 8): 3 (38) no. (%)
- CRi ([5]; age ≥70, n = 8): 0 (0) no. (%)
- Patients alive at median follow-up ([5]; all 21 patients, median follow-up 28.9 months): 38%
- Median overall survival ([5]; entire cohort, n = 21): 10.3 months
- CR ([5]; evaluable patients, n = 19): 8 (42.1) no. (%)
- CR + CRi ([5]; evaluable patients, n = 19): 10 (52.6) no. (%)
- CRi ([5]; evaluable patients, n = 19): 2 (10.5) no. (%)
- Treatment failure ([5]; evaluable patients, n = 19): 9 (47.4) no. (%)
- Responders alive ([5]; median follow-up of 28.9 months): 60%
- Responding patients who remained in CR/CRi ([5]; median follow-up of over 2 years, all underwent allogeneic stem cell transplant in first remission): 5 of 10
- CR/CRi rate ([5]; patients who had previously received a hypomethylating agent (8 patients)): 13%
- CR ([5]; prior HMA, n = 8): 1 (13) no. (%)
- CR + CRi ([5]; prior HMA, n = 8): 1 (13) no. (%)
- CRi ([5]; prior HMA, n = 8): 0 (0) no. (%)
- Treatment failure ([5]; prior HMA, n = 8): 7 (87) no. (%)
- CR ([5]; sAML, n = 12): 3 (25) no. (%)
- CR + CRi ([5]; sAML, n = 12): 4 (33) no. (%)
- CRi ([5]; sAML, n = 12): 1 (8) no. (%)
- Treatment failure ([5]; sAML, n = 12): 8 (67) no. (%)
- Interaction between selinexor and daunorubicin [6]: strong synergistic interactions; also recorded: strong synergy
